Test results: ChEMBL document CHEMBL1949528, “New inhibitor of 3-phosphoinositide dependent protein kinase-1 identified from virtual screening” (Bioorg Med Chem Lett, 2012)

Columns and labels:
[1] = target: T1, 3-phosphoinositide-dependent protein kinase 1 (Homo sapiens, UniProt O15530); assay: Inhibition of recombinant PDK1 using P2925 peptide as substrate by fluorescence polarization assay
T1 sequence (O15530 whole entry): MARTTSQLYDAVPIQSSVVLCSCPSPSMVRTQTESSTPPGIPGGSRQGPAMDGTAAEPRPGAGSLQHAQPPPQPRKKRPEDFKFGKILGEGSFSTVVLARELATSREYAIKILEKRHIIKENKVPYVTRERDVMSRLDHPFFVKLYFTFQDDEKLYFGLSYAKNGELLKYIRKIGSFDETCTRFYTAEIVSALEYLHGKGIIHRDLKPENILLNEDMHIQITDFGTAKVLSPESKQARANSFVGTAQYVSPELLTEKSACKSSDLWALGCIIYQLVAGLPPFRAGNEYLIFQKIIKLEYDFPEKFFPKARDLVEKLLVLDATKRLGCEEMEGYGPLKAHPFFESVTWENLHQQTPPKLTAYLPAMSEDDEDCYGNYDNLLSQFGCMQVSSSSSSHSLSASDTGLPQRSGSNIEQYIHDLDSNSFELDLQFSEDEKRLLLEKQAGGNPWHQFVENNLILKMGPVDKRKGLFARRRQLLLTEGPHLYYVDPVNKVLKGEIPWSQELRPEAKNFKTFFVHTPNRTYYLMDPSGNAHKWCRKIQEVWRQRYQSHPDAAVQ
Summary of the method: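 A fluorescence polarization kit assay. Recombinant PDK1 phosphorylates the substrate peptide with DMSO or inhibitor present. The phosphopeptide formed competes with a fluorescein-labeled phosphopeptide tracer for an anti-phosphothreonine antibody, and polarization is then read on a plate reader. A standard reference inhibitor was run alongside.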

SF-295 = assay: Growth inhibition of human SF295 cells after 48 hrs by sulforhodamine B assay; format: functional; settings: SF-295, 48 h
Summary of the method: (§1)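 Run in the NCI-DTP 60-cell-line screen. Cells were exposed for 48 h to at least five 10-fold dilutions (0.01 to 100 μM). Cell growth was estimated by sulforhodamine B protein staining. Percentage growth at each level was taken from absorbances at time zero (Tz), of the untreated control (C) and of treated cells (Ti), as [(Ti-Tz)/(C-Tz)]*100.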

SF-268 = assay: Growth inhibition of human SF268 cells after 48 hrs by sulforhodamine B assay; format: functional; settings: SF-268, 48 h; summary of the method: as §1
Hs-578T [2] = assay: Growth inhibition of human Hs578T cells at 10 uM after 48 hrs by sulforhodamine B assay; format: functional; settings: read-out: GI
Summary of the method: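 A single-concentration NCI-DTP test at 10 μM, run two times. After 48 h exposure, growth was read by sulforhodamine B staining and expressed as percentage growth, [(Ti-Tz)/(C-Tz)]*100, against time-zero and untreated-control absorbances. Growth inhibition is reported as 100 minus percentage growth.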

LOX IMVI = assay: Growth inhibition of human LOXIMVI cells after 48 hrs by sulforhodamine B assay; format: functional; summary of the method: as §1
KM12 = assay: Growth inhibition of human KM12 cells after 48 hrs by sulforhodamine B assay; format: functional; settings: KM12, 48 h; summary of the method: as §1
HOP-92 = assay: Growth inhibition of human HOP92 cells after 48 hrs by sulforhodamine B assay; format: functional; settings: HOP-92, 48 h; summary of the method: as §1
Hs-578T [3] = assay: Growth inhibition of human Hs578T cells after 48 hrs by sulforhodamine B assay; format: functional; summary of the method: as §1
DU-145 = assay: Growth inhibition of human DU145 cells after 48 hrs by sulforhodamine B assay; format: functional; settings: DU-145, 48 h; summary of the method: as §1
RPMI-8226 = assay: Growth inhibition of human RPMI8226 cells after 48 hrs by sulforhodamine B assay; format: functional; settings: RPMI-8226, 48 h; summary of the method: as §1
PC-3 = assay: Growth inhibition of human PC3 cells after 48 hrs by sulforhodamine B assay; format: functional; settings: PC-3, 48 h; summary of the method: as §1
RXF 393 = assay: Growth inhibition of human RXF393 cells after 48 hrs by sulforhodamine B assay; format: functional; settings: RXF 393, 48 h; summary of the method: as §1
U-251 = assay: Growth inhibition of human U251 cells after 48 hrs by sulforhodamine B assay; format: functional; settings: U-251, 48 h; summary of the method: as §1
OVCAR-3 = assay: Growth inhibition of human OVCAR3 cells after 48 hrs by sulforhodamine B assay; format: functional; settings: OVCAR-3, 48 h; summary of the method: as §1

IC50 [1]: 0.2 µM | GI50 (DU-145): 5.39 µM | GI50 (RPMI-8226): 3.54 µM | GI50 (PC-3): 6.02 µM | GI50 (U-251): 9.88 µM | GI50 (OVCAR-3): 2.02 µM
Compound: CCOC(=O)c1ccc(Nc2cc(C)nc(Nc3ccc(C(=O)OCC)cc3)n2)cc1
GI50 (SF-295): 8.64 µM | GI50 (SF-268): 3.8 µM | inhibition of growth at 10 µM (Hs-578T [2]): 67% | GI50 (LOX IMVI): 7.24 µM | GI50 (KM12): 3.62 µM | GI50 (HOP-92): 3.25 µM | GI50 (Hs-578T [3]): < 10 µM | GI50 (RXF 393): 5.05 µM
